Experiment [1] concerns Rattus norvegicus. Nature of the experiment: Antihypertensive activity measured by maximum fall in the mean blood pressure after an oral administration of 1 mg/kg in spontaneously hypertensive rats; NS= Did not lower the blood pressure significantly. The class given is functional, organism-based. On the set-up: dose 1 mg/kg. The gist of the method: (§1)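 Conscious, unrestrained male spontaneously hypertensive rats (Okamoto strain, 280-330 g, blood pressure >180 mmHg), N ≥ 3, given a single 1 mg/kg oral screening dose. Mean arterial pressure was recorded directly via an aortic catheter from 1 h before to 3.5 h after dosing. The value is the mean of the maximum individual falls over 3.5 h; a fall under 18 mmHg counted as not significant.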

Experiment [2] is filed under the species Rattus norvegicus. Nature of the experiment: Dose required to reduce mean blood pressure by 30 mmHg in spontaneously hypertensive rats. The class given is functional. The gist of the method: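 Conscious male Okamoto SHR (280-330 g, baseline pressure >180 mmHg) fitted with an aortic catheter for continuous direct recording of mean arterial pressure over 3.5 h. Compounds active at the 1 mg/kg oral screen were given orally at 2-4 additional doses. Mean maximal falls were regressed linearly against log dose to derive ED30, the dose in […] lowering pressure by 30 mmHg.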

For experiment [3], the system named is Rattus norvegicus. Nature of the experiment: Antihypertensive activity measured by maximum fall in the mean blood pressure after an oral administration of 1 mg/kg in spontaneously hypertensive rats. The class given is functional. The gist of the method:
as §1

[4] abbreviates: Rattus norvegicus, Blood, read-out: ED30.

Consider `CC1(C)Oc2ccc(C#N)cc2C(n2ccc(N)nc2=O)[C@@H]1O` (stereo partly specified), for which the BP entry in the experiment with Rattus norvegicus [1] was “Not significant”.

`Cn1nc(O[C@@H]2c3cc(C#N)ccc3OC(C)(C)[C@H]2O)ccc1=O` (stereo in doubt; 14a): in the experiment filed under Rattus norvegicus [2] (setting [4]), the ED30 was determined as 0.018 mg/kg. Besides, the BP with Rattus norvegicus [3] (1 mg/kg) is 124 mmHg.

As to `CC(C)n1nc(O[C@@H]2c3cc(C#N)ccc3OC(C)(C)[C@H]2O)ccc1=O`, the BP in the experiment with Rattus norvegicus [3] turned out to be 32 mmHg.

For the compound `CC1(C)Oc2ccc(C#N)cc2C(Oc2ccc(=O)[nH]n2)C1O` (stereo unspecified), the ED30 in the experiment filed under Rattus norvegicus [2] (setting [4]) was determined as 0.014 mg/kg. In the experiment on Rattus norvegicus [3], this compound showed a BP of 129 mmHg.

As for `CC1(C)C=C(Oc2ccc(S)nn2)c2cc(C#N)ccc2O1`, the BP result in the experiment with Rattus norvegicus [1] is “Not significant”.

`CC(=O)Oc1ccn(C2=CC(C)(C)Oc3ccc(C#N)cc32)c(=O)c1` yielded a BP with Rattus norvegicus [3] of 28 mmHg.

As to `CC1(C)Oc2ccc(Br)cc2C(Oc2ccc(=O)[nH]n2)C1O` (stereo unspecified), the BP entry in the experiment with Rattus norvegicus [1] was “Not significant”.

`CC1(C)Oc2ccc(C(=N)S)cc2[C@@H](Oc2ccnc(O)c2)[C@@H]1O`: the BP result with Rattus norvegicus [1] was “Not significant”.

Take `CC1(C)Oc2ccc(C(N)=S)cc2C(Oc2ccc(=O)[nH]n2)C1O` (stereo unspecified): the BP result with Rattus norvegicus [1] was “Not significant”.

As for `CC1(C)Oc2ccc(C#N)cc2[C@@H](Oc2cccnc2O)[C@@H]1O`, the BP entry in the experiment on Rattus norvegicus [1] was “Not significant”.

In the case of `CC1(C)Oc2ccc(C#N)cc2[C@@H](n2ccc(O)cc2=O)[C@@H]1O`, in the experiment on Rattus norvegicus [3], the BP is on record as 28 mmHg.

On to `CC1(C)Oc2ccc(C#N)cc2C(n2ccc(N)cc2=O)[C@@H]1O` (stereo partly specified), for which the BP entry in the experiment with Rattus norvegicus [1] was “Not significant”.

`CC1(C)Oc2ccc(C#N)cc2[C@@H](n2[nH]c(=O)ccc2=O)[C@@H]1O`: in the experiment on Rattus norvegicus [1], the BP result was “Not significant”.

Regarding `CC1(C)C=C(Oc2ccc(=O)[nH]n2)c2cc(C#N)ccc2O1`, the BP entry in the experiment with Rattus norvegicus [1] is “Not significant”.

The compound `CC1(C)Oc2ccc(C#N)cc2C(n2nc(N)ccc2=O)[C@@H]1O` (stereo partly specified) yielded a BP with Rattus norvegicus [3] of 39 mmHg.

Take `Cn1nc(OC2=CC(C)(C)Oc3ccc(C#N)cc32)ccc1=O`: the BP entry in the experiment on Rattus norvegicus [1] is “Not significant”.

`COC(=O)c1ccc2c(c1)C(Oc1ccc(=O)[nH]n1)C(O)C(C)(C)O2` (stereo unspecified) displayed a BP with Rattus norvegicus [3] of 18 mmHg.

Take `CC1(C)Oc2ccc(C#N)cc2[C@H](Oc2ccc(=O)[nH]n2)[C@H]1O`: the BP result in the experiment on Rattus norvegicus [1] was “Not significant”.

The compound `Cn1nc(O[C@H]2c3cc(C#N)ccc3OC(C)(C)[C@@H]2O)ccc1=O` gave a BP in the experiment on Rattus norvegicus [3] of 19 mmHg.

As to `CC1(C)Oc2ccc(C#N)cc2[C@@H](Oc2ccnc(O)c2)[C@@H]1O`, the ED30 in the experiment filed under Rattus norvegicus [2] (setting [4]) came to 0.006 mg/kg. This compound gave a BP with Rattus norvegicus [3] of 104 mmHg.

On to `CC1(C)Oc2ccc(C#N)cc2[C@@H](Oc2ccc(O)nc2)[C@@H]1O`, for which, in the experiment with Rattus norvegicus [3], the BP is listed as 23 mmHg.

`CC1(C)Oc2ccc(C#N)cc2[C@@H](Oc2cc(O)ncn2)[C@@H]1O`: the BP result in the experiment on Rattus norvegicus [1] is “Not significant”.

Take `CC(=O)OC1C(Oc2ccc(=O)[nH]n2)c2cc(C#N)ccc2OC1(C)C` (stereo unspecified): in the experiment on Rattus norvegicus [3], the BP was 97 mmHg.

Regarding `COC(=O)c1ccc2c(c1)[C@@H](Oc1ccnc(O)c1)[C@H](O)C(C)(C)O2`, the BP entry in the experiment with Rattus norvegicus [1] is “Not significant”.

For `CC1(C)Oc2ccc([N+](=O)[O-])cc2C(Oc2ccc(=O)[nH]n2)C1O` (stereo unspecified), the BP with Rattus norvegicus [3] is reported as 78 mmHg.

`Cn1nc(O[C@@H]2c3cc(C#N)ccc3OC(C)(C)[C@H]2O)ccc1=O` (stereo in doubt; 22a) had an ED30 in the experiment filed under Rattus norvegicus [2] of 0.013 mg/kg. The BP with Rattus norvegicus [3] (1 mg/kg) is given as 151 mmHg.

`CC1(C)C=C(n2ccc(O)cc2=O)c2cc(C#N)ccc2O1` registered a BP in the experiment on Rattus norvegicus [3] of 19 mmHg.

In the case of `CC1(C)Oc2ccc(C#N)cc2[C@@H](Oc2ccc(S)nn2)[C@@H]1O`, the BP entry in the experiment with Rattus norvegicus [1] is “Not significant”.

On to `CC1(C)Oc2ccc(C#N)cc2C(N2CCCC2=O)C1O` (stereo unspecified) [CROMAKALIM], for which the ED30 in the experiment listed under Rattus norvegicus [2] (setting [4]) was 0.11 mg/kg. The compound also showed a BP with Rattus norvegicus [3] of 78 mmHg.

Consider `CC1(C)C=C(Oc2ccnc(O)c2)c2cc(C#N)ccc2O1`, for which the BP entry in the experiment with Rattus norvegicus [1] was “Not significant”.

For `CC1(C)Oc2ccc([N+](=O)[O-])cc2[C@@H](Oc2ccnc(O)c2)[C@@H]1O`, the ED30 in the experiment listed under Rattus norvegicus [2] (setting [4]) is 0.013 mg/kg. Besides, the BP in the experiment on Rattus norvegicus [3] was 117 mmHg.

As to `CCn1nc(O[C@@H]2c3cc(C#N)ccc3OC(C)(C)[C@H]2O)ccc1=O`, the ED30 in the experiment filed under Rattus norvegicus [2] (setting [4]) came out at 0.02 mg/kg. For the same compound, in the experiment with Rattus norvegicus [3], the BP was found to be 127 mmHg.

As to `CC1(C)Oc2ccc(C#N)cc2[C@@H](Oc2cccnc2N)[C@@H]1O`, the BP result with Rattus norvegicus [1] was “Not significant”.

`Cn1ccc(O[C@@H]2c3cc(C#N)ccc3OC(C)(C)[C@H]2O)cc1=O`: in the experiment with Rattus norvegicus [3], the BP stood at 83 mmHg.

These data come from ChEMBL document CHEMBL1124979, “4-Heterocyclyloxy-2H-1-benzopyran potassium channel activators” (1990).
